For test [1], the target named is D(2) dopamine receptor (Homo sapiens) (UniProt P14416). Put plainly: Displacement of [3H]Raclopride from recombinant human D2L receptor expressed in Flp-In CHO cell membranes after 2 to 3 hrs by microbeta counting method. Summed up: (§1)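 hD2LR FlpIn CHO membrane homogenate (15 µg protein) was co-incubated with 0.5 nM [3H]raclopride and test compound at 10^-3 to 10^-7 M (half-log dilutions from DMSO stock, in duplicate). Incubation was 2-3 h at 25 °C in HEPES buffer, pH 7.4. Nonspecific binding was defined with 10 µM haloperidol. Filtration was followed by scintillation counting. KB and cooperativity α were obtained from an allosteric ternary complex model.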
Chain of D(2) dopamine receptor (Homo sapiens) (P14416 whole entry): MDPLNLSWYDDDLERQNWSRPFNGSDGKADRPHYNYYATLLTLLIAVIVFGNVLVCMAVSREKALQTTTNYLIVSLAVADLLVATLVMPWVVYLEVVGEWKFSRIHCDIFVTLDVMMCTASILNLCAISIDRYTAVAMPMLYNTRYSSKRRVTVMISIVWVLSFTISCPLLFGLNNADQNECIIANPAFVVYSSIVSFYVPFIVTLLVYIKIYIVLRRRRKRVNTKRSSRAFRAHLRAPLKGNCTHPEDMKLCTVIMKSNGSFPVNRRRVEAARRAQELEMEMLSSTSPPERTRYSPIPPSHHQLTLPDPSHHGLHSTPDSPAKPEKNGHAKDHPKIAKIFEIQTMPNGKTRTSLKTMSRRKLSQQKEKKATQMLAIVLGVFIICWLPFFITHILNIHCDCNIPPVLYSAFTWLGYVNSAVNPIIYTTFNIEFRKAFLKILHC

The target is the same in test [2]. Put plainly: Displacement of [3H]Raclopride from recombinant human D2L receptor expressed in Flp-In CHO cell membranes assessed as co-operativity factor after 2 to 3 hrs by microbeta counting method. The essentials: as §1
Test [3] shares this target. The test is described as follows: Negative allosteric modulation of recombinant human D2L receptor expressed in Flp-In CHO cells assessed as inhibition of dopamine-induced reduction in forskolin stimulated cAMP accumulation preincubated for 30 mins followed by forskolin stimulation and measured after 30 mins by BRET assay. Type of test: functional, cell-based.
Test [4] shares this target. The test is described as follows: Negative allosteric modulation of recombinant human D2L receptor expressed in Flp-In CHO cells assessed as inhibition of dopamine-induced reduction in forskolin stimulated cAMP accumulation by measuring co-operativity factor preincubated for 30 mins followed by forskolin stimulation and measured after 30 mins by BRET assay. Type of test: functional, cell-based.

Test [5] shares this target. Put plainly: Negative allosteric modulation of recombinant human D2L receptor expressed in Flp-In CHO cells assessed as inhibition of dopamine-induced reduction in forskolin stimulated cAMP accumulation by measuring modulation of dopamine efficacy preincubated for 30 mins followed by forskolin stimulation and measured after 30 mins by BRET assay. The format is functional, cell-based. (In general: cAMP levels reflect the balance of adenylyl cyclase and phosphodiesterase activity.)

The target of test [6] is D(3) dopamine receptor (Homo sapiens) (UniProt P35462). Put plainly: Displacement of [3H]Raclopride from recombinant D3 receptor (unknown origin) expressed in Flp-In CHO cell membranes after 2 to 3 hrs by microbeta counting method. The essentials: (§2)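 In FlpIn CHO membranes expressing hD3R, compound was tested for displacement of [3H]raclopride in equilibrium binding. Competition curves were fitted with an allosteric ternary complex model to give KB and the net cooperativity factor with [3H]raclopride. Data are at least three independent experiments in duplicate.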
Chain of D(3) dopamine receptor (Homo sapiens) (P35462 whole entry): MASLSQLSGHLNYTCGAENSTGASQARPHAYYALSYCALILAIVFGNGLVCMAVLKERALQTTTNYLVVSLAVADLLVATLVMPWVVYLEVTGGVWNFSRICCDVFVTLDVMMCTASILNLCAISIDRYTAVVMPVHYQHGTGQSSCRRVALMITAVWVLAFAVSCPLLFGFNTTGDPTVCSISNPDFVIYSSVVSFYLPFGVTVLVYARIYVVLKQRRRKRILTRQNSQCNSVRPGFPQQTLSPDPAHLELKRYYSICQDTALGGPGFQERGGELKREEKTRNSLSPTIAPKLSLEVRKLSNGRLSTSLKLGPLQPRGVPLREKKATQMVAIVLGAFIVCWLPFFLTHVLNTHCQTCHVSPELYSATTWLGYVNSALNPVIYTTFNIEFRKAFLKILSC
A general note: In a radioligand displacement assay an active substance lowers the binding of a labelled ligand.

Test [7] has the same target. Put plainly: Displacement of [3H]Raclopride from recombinant D3 receptor (unknown origin) expressed in Flp-In CHO cell membranes assessed as co-operativity factor after 2 to 3 hrs by microbeta counting method. The essentials:
as §2

The next test is filed under the species Homo sapiens. Put plainly: Selectivity ratio of Kb for recombinant D3 receptor (unknown origin) expressed in Flp-In CHO cell membranes to Kb for recombinant human D2L receptor expressed in Flp-In CHO cell membranes. Type of test: cell-based.
Test [8] addresses D(2) dopamine receptor (Homo sapiens) (UniProt P14416). The test is described as follows: Allosteric modulation of recombinant human D2L receptor expressed in Flp-In CHO cell membranes assessed as dissociation of [3H]Raclopride at 100 uM in presence of haloperidol after 2 to 3 hrs by microbeta counting method (reference value: 0.02 +/- 0.004 /min). Type of test: cell-based. Summed up:
(§3)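 Membranes from FlpIn CHO cells stably expressing hD2LR were incubated with 0.5 nM [3H]raclopride for 60 min in HEPES/NaCl/MgCl2/EGTA/EDTA buffer, pH 7.4, at 25 °C. Dissociation was then started by adding 10 µM haloperidol, with or without modulator. Bound radioactivity was collected by filtration and scintillation counting. Curves were fitted for koff, and t1/2 = 0.6931/koff.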

The target is the same in test [9]. Put plainly: Allosteric modulation of recombinant human D2L receptor expressed in Flp-In CHO cell membranes assessed as dissociation half life for [3H]Raclopride at 100 uM in presence of haloperidol after 2 to 3 hrs by microbeta counting method (reference value: 34.2 min). Type of test: cell-based. Summed up:
as §3

The target is the same in test [10]. Put plainly: Allosteric modulation of recombinant human D2L receptor expressed in Flp-In CHO cell membranes assessed as dissociation of [3H]Raclopride in presence of haloperidol after 2 to 3 hrs by microbeta counting method (reference value: 0.014 +/- 0.001 /min). Type of test: cell-based. Summed up:
as §3

For test [11] the target is unchanged. The test is described as follows: Allosteric modulation of recombinant human D2L receptor expressed in Flp-In CHO cell membranes assessed as dissociation half life for [3H]Raclopride in presence of haloperidol after 2 to 3 hrs by microbeta counting method (reference value: 49.2 min). The format is cell-based. Summed up: as §3

On to `FC(F)(F)c1cccc(Nc2ncnc3sc4c(c23)CCCC4)c1`, for which the Kb stood at 31 µM in [1], 25400 nM in [3] and 200 nM in [6]. The values for the pKb in [1], in [3] and in [6] were 4.51, 4.6 and 6.65, respectively. Also, the figures for the Activity in [2], in test [5] and in test [7] were 0.39, 0.1 and 0.06, respectively. In addition, the log(activity) in test [2] is -0.41; in test [4] it was 0; in test [5] it was -1.02; in test [7] it was -0.39. The Selectivity ratio in the test listed under Homo sapiens is 140.

For `FC(F)(F)c1cccc(Nc2nc(CCCCN3CCOCC3)nc3sc4c(c23)CCCC4)c1`, the Kb was found to be 3.31 µM in [1] and 611 nM in [3]. In addition, the figures for the pKb in [1], in test [3] and in test [6] were 5.48, 6.21 and 3.97, respectively. Further, the Activity was 0.09 in test [2], 0.19 in test [4], 0.03 in test [5] and 0.2 in test [7]. The log(activity) in [2] is -1.03; in [4], -0.72; in [5] it was -1.5; in [7], -0.69. In addition, in the test listed under Homo sapiens, the Selectivity ratio came out at 0.03.

As to `FC(F)(F)c1cccc(Nc2nc(CC3CCOCC3)nc3sc4c(c23)CCCC4)c1`, the Kb is 100 µM in test [1], 622 nM in test [3] and 52000 nM in [6]. The pKb (commonly the Kb on a negative log10 scale, so that one unit is a factor of ten) in test [1] was 3.99; in [3] it was 6.22; in test [6] it was 4.28. The Activity worked out at 0.39 in test [2], 0.13 in test [4], 0.23 in [5] and 0.37 in test [7]. Besides, the log(activity) in [2] was -0.41; in [4], -0.89; in test [5] it was -0.63; in test [7] it was -0.44. In the test filed under Homo sapiens, the Selectivity ratio was 2.

As for `FC(F)(F)c1cccc(Nc2nc(CN3CCOCC3)nc3sc4c(c23)CCCC4)c1`, the Kb in [1] was found to be 16.6 µM; in test [3], 3870 nM; in test [6], 300 nM. Further, the pKb is 4.78 in test [1], 5.41 in test [3] and 6.54 in test [6]. Moreover, the K in [8] is 0.038 min⁻¹. Further, the T1/2 in test [9] is 18.1 min. The results for the log(activity) in [4], in [5] and in test [7] were 0, -0.55 and -0.4, respectively. Also, the values for the Activity in test [5] and in [7] were 0.28 and 0.39, respectively. In addition, the Selectivity ratio in the test listed under Homo sapiens was determined as 57.

Consider `CCN(CC)c1nc(CN2CCOCC2)nc2sc3c(c12)CCCC3`, for which the Kb in test [1] amounted to 6 µM; in [3], 662 nM. For the same molecule, the pKb in test [1] turned out to be 5.22; in [3], 6.18; in [6], 3.85. In addition, in [10], the K is 0.038 min⁻¹. Besides, the T1/2 in test [11] amounted to 18.2 min. Also, the Activity was found to be 0.23 in [2], 0.68 in test [4] and 0.08 in test [5]. The log(activity) in test [2] is -0.64; in test [4], -0.17; in [5], -1.1. Also, the Selectivity ratio in the test filed under Homo sapiens was determined as 23.

The values are drawn from ChEMBL document CHEMBL4308833, “A Thieno[2,3- d]pyrimidine Scaffold Is a Novel Negative Allosteric Modulator of the Dopamine D2 Receptor” (J Med Chem, 2018).
